Results taken from the M2OR odorant receptor database.
Where a chain is given by its changes, count along the chain named.

biological target: T1, OR1A2 (Homo sapiens) (UniProt Q9Y585); settings: stereoisomer not certain
T1 sequence (whole entry): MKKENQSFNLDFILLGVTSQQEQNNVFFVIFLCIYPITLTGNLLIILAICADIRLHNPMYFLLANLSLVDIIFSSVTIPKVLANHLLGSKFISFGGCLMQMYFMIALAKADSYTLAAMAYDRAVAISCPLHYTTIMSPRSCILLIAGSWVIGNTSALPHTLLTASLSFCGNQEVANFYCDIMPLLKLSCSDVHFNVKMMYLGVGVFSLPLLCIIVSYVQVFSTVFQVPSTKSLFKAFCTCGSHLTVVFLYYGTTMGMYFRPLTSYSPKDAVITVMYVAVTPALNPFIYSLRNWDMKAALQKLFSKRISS
In short: (§1)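 Values were gathered from published papers (main text and supplementary material), with extra details requested from the original authors when needed, and checked for typos and inconsistencies. Each receptor–molecule pair is called responsive (active) if the original authors judged the measured signal statistically different from baseline, and non-responsive (inactive) otherwise. Assay methods varied by source, often transient mammalian cell-line luciferase assays. Recorded details include cell line, G-protein, co-transfected protein and tags.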

| SMILES | odorant receptor agonist call |
| --- | --- |
| COC(C=C(C)CCC=C(C)C)OC | inactive |
| CN(C)C | inactive |
| CC=CC(=O)C1=C(C)C=CCC1(C)C | inactive |
| C=CC(=O)CCCCC | active |
| CCCCC(S)C(C)CO (centres undefined) | active |
| CCCCCCC=CC=O | inactive |
| CC1=C(O)C(=O)C(C)O1 (centres undefined) | inactive |
| COc1nccnc1C(C)C | inactive |
| CCCCCCC(=O)[O-].[H+] | inactive |
| CCC1OC(C)=C(O)C1=O (centres undefined) | inactive |
| C=C(C)C1CC=C(C)C(OC(C)=O)C1 (centres undefined) | inactive |
| CC(CC=O)CCCC(C)(C)O (centres undefined) | active |
| CCCCCO | inactive |
| CCc1ncc(C)nc1CC | inactive |
| CCC(C)c1nccnc1OC (centres undefined) | inactive |
| CC1CCCCCCCCCCCCC(=O)C1 (centres undefined) | inactive |
| CC1=C(O)C(=O)OC1C (centres undefined) | inactive |
| CCCCCCCC(=O)[O-].[H+] | inactive |

| SMILES | odorant receptor agonist call |
| --- | --- |
| CCCCCCC=CCCC=O | inactive |
| CCC1OC(=O)C(O)=C1C (centres undefined) | inactive |
| Cc1cnc(C)c(C)n1 | inactive |
| C1CCNC1 | inactive |
| C=CC(=O)CC | inactive |
| CC(C)=CCCC(C)=CC#N | inactive |
| CCCCCC(=O)C(C)C(C)=O (centres undefined) | inactive |
| CC(C)=CCCC(C)=CCCC(C)=CCO | inactive |
| C=CC(C)=CCC=C(C)CCC=C(C)C | inactive |
| CCCC(S)CCOC(C)=O (centres undefined) | inactive |
| CC1(C)C2CC=C(C=O)C1C2 (centres undefined) | inactive |
| CCCCS | inactive |
| CC1CCC(C(C)C)C(=O)C1 (centres undefined) | inactive |
| COc1nccnc1CC(C)C | inactive |
| CCCCCCCCCO | inactive |
| C=C(C)C1CC=C(C)C(O)C1 (centres undefined) | active |
| CC1=NC(C)C(C)S1 (centres undefined) | inactive |
| CC(C)=CCCC(C)CCO (centres undefined) | active |

system: T2, OR1A2 G256C W293C; settings: stereoisomer not certain
T2 sequence (whole entry): T1 sequence (whole entry) with G256C, W293C
In short: as §1

| SMILES | odorant receptor agonist call |
| --- | --- |
| CC1=C(O)C(=O)C(C)O1 (centres undefined) | inactive |
| CCC1OC(C)=C(O)C1=O (centres undefined) | inactive |
| CC1=C(O)C(=O)OC1C (centres undefined) | inactive |
| CCCCCCC=CCCC=O | inactive |
| CCC1OC(=O)C(O)=C1C (centres undefined) | inactive |
| Cc1cnc(C)c(C)n1 | inactive |
| CCCC(S)CCOC(C)=O (centres undefined) | inactive |
| CC1=NC(C)C(C)S1 (centres undefined) | inactive |
